Experimental data as given in PMC10237622 (Structure (London, England : 1993), 2023).

Experiments:
[1] = test system: peptides Pep-I through Pep-IV; experiment: Reverse-format BLI, immobilized L9 IgG dipped into peptide; assay type: binding, Plasmodium falciparum; details: IgG (5 ug/mL) immobilized on AHC biosensors to 0.1 nm, dipped into varying peptide concentrations, 30°C
[2] = test system: CSP peptide Pep-II (1 NPNV; 1 NPNA); experiment: Biolayer interferometry; assay type: binding, Plasmodium falciparum
Procedure, shortened: (§1)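 Streptavidin biosensors were loaded with biotinylated CSP peptide at 0.1 ug/mL in PBS + 1% BSA. Loading times were shortened per peptide (45, 30, 15, 3 s) to keep density below 0.01 nm. After a 60 s baseline, Fab (2000–2.7 nM), IgG (1000–1.3 nM) or IgM (100–0.1 nM) associated for 240–300 s, then dissociated 1200 s, at 30°C with agitation. Curves were drift-corrected against a loaded sensor in PBS and fitted globally to a 1:1 Langmuir model.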

[3] = test system: CSP peptides Pep-II through Pep-IV; experiment: BLI free energies of binding, peptides Pep-II through Pep-IV versus Pep-I; design: species or system Plasmodium falciparum; details: Pep-II though Pep-IV after subtraction of Pep-I
Procedure, shortened: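 Free energy of binding was calculated from each experimental KD. The Pep-I value was subtracted from Pep-II through Pep-IV to isolate added binding energy from multivalent and homotypic interactions.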

[4] = test system: CSP peptide Pep-III (2 NPNV; 0 NPNA); experiment: Biolayer interferometry; assay type: binding, Plasmodium falciparum
[5] = biological target: CSP peptide Pep-IV (3 NPNV; 1 NPNA); experiment: Biolayer interferometry; assay type: binding, Plasmodium falciparum
[6] = test system: CSP peptide Pep-I (1 NPNV; 0 NPNA); experiment: Biolayer interferometry; assay type: binding, Plasmodium falciparum; details: IgG versus Fab
Procedure, shortened: as §1

Substance	affinity, reverse format (in words) [1]	increase in affinity (free energy of binding ΔG minus ΔG of Pep-I) ([2]; L9 IgG, homotypic and less preferred NPNA with two L9s (Pep-II), calculated from KD) [kcal/mol]	affinity, fold higher than to Pep-I ([2]; Pep-II versus Pep-I)	increase in affinity, Fab/IgG/IgM context compared (in words) [3]	increase in affinity (free energy of binding ΔG minus ΔG of Pep-I) ([4]; L9 IgG, homotypic and preferred NPNV with two L9s (Pep-III), calculated from KD) [kcal/mol]	affinity, fold higher than to Pep-II ([4]; Pep-III versus Pep-II)	decrease in KD (in words) ([5]; L9 IgG, Pep-IV versus Pep-I)	affinity (in words) ([5]; Pep-IV (3 NPNV; 1 NPNA))	on-rate, fold higher than Fab [6] [fold]
L9 IgG: L9 IgG, produced in house	comparable affinities to peptides Pep-I through Pep-IV	-1.1	~ 6 fold	greatest in the IgG context	-2.2	~ 6 fold	over two orders of magnitude	substantially higher affinity	25
IgM: L9 IgM, produced in house	–	–	–	lowest in the IgM context	–	–	–	–	–
